The term inhibition denotes the change of the read-out against control, counted positive when it falls.

Screen size: about 360,000 compounds; about 890 (0.25%) were called active. Only a selection was taken, and actives are over-represented in it overall. Values without a mark were called inactive.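 Rule for the calls: active = inhibition at 20 µM, scaled per plate between control wells, above about 37% (limit read from the data); inactive = the rest.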

Tyrosine-protein phosphatase non-receptor type 5 (Homo sapiens), sequence (P54829 whole entry, looked up): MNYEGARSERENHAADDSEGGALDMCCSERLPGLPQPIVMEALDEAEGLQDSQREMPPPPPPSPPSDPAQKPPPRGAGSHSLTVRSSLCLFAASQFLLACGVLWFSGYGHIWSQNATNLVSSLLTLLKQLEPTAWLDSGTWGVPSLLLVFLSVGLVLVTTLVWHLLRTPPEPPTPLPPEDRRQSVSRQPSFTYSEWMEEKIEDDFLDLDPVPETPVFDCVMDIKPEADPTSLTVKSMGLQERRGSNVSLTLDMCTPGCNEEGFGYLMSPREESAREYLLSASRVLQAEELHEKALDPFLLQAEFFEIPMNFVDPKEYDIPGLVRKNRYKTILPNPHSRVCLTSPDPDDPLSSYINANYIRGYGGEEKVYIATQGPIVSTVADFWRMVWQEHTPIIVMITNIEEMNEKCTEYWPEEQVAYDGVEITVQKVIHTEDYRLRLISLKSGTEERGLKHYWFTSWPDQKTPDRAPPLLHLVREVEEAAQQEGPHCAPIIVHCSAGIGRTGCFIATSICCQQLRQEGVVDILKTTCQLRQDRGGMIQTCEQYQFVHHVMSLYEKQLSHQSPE

For the assay, the target named is Tyrosine-protein phosphatase non-receptor type 5 (Homo sapiens) (UniProt P54829). Put plainly: inhibition of human PTPN5 enzyme activity – biochemical, fluorescence intensity, uHTS, primary screen (AID 588621).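 Note: 0% = DMSO with enzyme and substrate and 100% = substrate only without enzyme.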 Particulars: recombinant STEP, OMFP fluorogenic substrate, at 20 µM, stronger effect = higher value. Put shortly:
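material = STEP tyrosine phosphatase | reagent = fluorogenic phosphatase substrate OMFP at 25 µM final | doses = single compound dose of 20 µM, 1% DMSO final | schedule = 20 min reaction, room temperature, in the dark | measured by = fluorescence, 480/540 nm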
Consider `Cc1ccnc(N2CCN(C(=O)CSc3nc4ccccc4nc3N3CCCCC3)CC2)c1`, for which the inhibition was 7.7%.
Regarding `Cc1ccc(C(C)(C)C)c(OCCCCN2CCCC2)c1`, the inhibition is -0.8%.
For the compound `Cc1ccc(OCC(=O)Nc2ccc(-c3nc4ncccc4o3)cc2)cc1`, the inhibition was 54.1% (active).
Turning to `CCc1ccc(C(=O)CSc2nnc(C)c(=O)[nH]2)cc1`, the inhibition is -1%.
Take `Cc1ccc(-n2c(SCC(=O)NCc3ccc4c(c3)OCO4)nnc2-c2cccnc2)c(C)c1`: the inhibition was -2.7%.
The same measure for `Cc1ccc(S(=O)(=O)N2CCN(C(=O)CCC(=O)NC3CCCc4ccccc43)CC2)cc1` (centres undefined): -4.5%; for `Cc1ccc(-n2c(C)nnc2SCC(=O)NC2CC2)cc1`: 0.1%.
In the case of `COc1ccc(C2COC(=O)C2=N)c(NC(=O)c2ccccc2)c1` (centres undefined), the inhibition is 1.3%.
As for `N#Cc1ccc(C(=O)Nc2cccc3cccnc23)c(F)c1`, the inhibition was 97.4% (active).
Next, `COc1ccc(CCNc2cc(C)nc3c(-c4ccc(Cl)cc4)c(C)nn23)cc1OC`: -0.7%; `O=C(NCc1ccco1)C1CCCN(S(=O)(=O)c2ccccc2)C1` (centres undefined): 2.1%; `Cc1cc2nc(C)n(CCCNC(=O)Nc3ccccc3)c2cc1C`: -3.8%.
In the case of `CCNC(=O)C1CCCN(C(=O)c2cc(F)ccc2C)CC1` (centres undefined), the inhibition was 1%.
`COc1cccc(COC(=O)C2CCN(S(=O)(=O)c3cccs3)CC2)c1OC`: the inhibition was 1.4%.
Regarding `CCCS(=O)(=O)N1CCN=C1SCc1cccc(F)c1`, the inhibition is 0.3%.
Next, `CCCCSCCCNC(=O)C1CCC(CNS(=O)(=O)c2ccc(NC(C)=O)cc2)CC1` (centres undefined): 1%; `COCc1c(C(=O)N/N=C(\C)c2ccncc2)nnn1-c1nonc1N`: -0.3%.
Consider `O=C1c2ccccc2C(=O)N1CCC(O)C[N+](=O)[O-]` (centres undefined), for which the inhibition was 3.3%.
As for `C/C(=N\OC(=O)c1ccccc1)c1c(C)nc2cc(C)ccn12`, the inhibition was -1.4%.
`CCCC1C(=O)N2C(N(C)C)=Nc3ccc(C)cc3N2C1=O` (centres undefined): the inhibition was -0.2%.
For `O=C(CS(=O)(=O)Cc1ccccc1)Nc1cccnc1`, the inhibition is -1.4%.
The same measure for `CC1=CC(C)(C)NC(=S)N1c1ccccc1`: -2.2%.
Take `CCOc1ccc(NC(=O)c2ccc(NC(=O)CN3C(=O)C(=O)N(CC(C)C)C3=O)cc2)cc1`: the inhibition was -3.1%.
In the case of `CC1CCN(C(=O)CN(c2ccc(Oc3ccccc3)cc2)S(C)(=O)=O)CC1`, the inhibition is 2.5%.
With `Nc1c(Cl)cc(-c2csc(N3CCCC3c3nc4cc(Cl)c(Cl)cc4n3CCOCCO)n2)cc1Cl` (centres undefined), the inhibition is 36.9% (active).
In the case of `COc1ccc(S(=O)(=O)NC(C)C(=O)NCc2ccncc2)cc1Cl` (centres undefined), the inhibition was -1.3%.
Next, `Cc1ccc(CNC(=O)CSc2nnc3c(n2)[nH]c2ccc(F)cc23)cc1`: 96.1% (active).
Regarding `CN(C(=O)COC(=O)Cc1ccccc1[N+](=O)[O-])C1CCS(=O)(=O)C1` (centres undefined), the inhibition was -3.3%.
With `COc1cccc(/C=N/NC(=O)c2[nH]nc3c2CCc2ccccc2-3)c1O`, the inhibition was 80% (active).

(Values after PubChem BioAssay AID588621 (Sanford-Burnham Center for Chemical Genomics, 2011).)
